Bioassay records: PubChem BioAssay, several laboratories
Sampled rows, rich in hits. Any-hit rate of the full collection: about 1.5%.
Myeloid diff MLP: promotes myeloid progenitor differentiation | ER-HoxA9 myeloid progenitors, lysozyme-GFP differentiation, flow cytometry | calls only at 10 µM | 1% of 360,000 active | AID 624256;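 active means normalized GFP-positive differentiation at or above the plate's own cutoff, the solvent-only control mean plus 3 SD; inconclusive means no clear call, values can overlap the other calls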;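 further: cells exposed to compound for four days before flow analysis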
SENP1 inh: SENP1 (human) catalytic domain inhibition; AID 624204; Q9P0U3; recombinant SENP1 catalytic domain, CyPet-SUMO1-YPet FRET cleavage; inhibition, % at 10 µM; 0.21% of 360,000 active;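 active means inhibition at least 30% at 10 µM, raw YFP signal under a set limit, fluorescence ratio 0.5 to 1.5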;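 further: 0% = enzyme with DMSO and 100% = no enzyme wells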
Target sequence (Q9P0U3 419-644 limits assumed): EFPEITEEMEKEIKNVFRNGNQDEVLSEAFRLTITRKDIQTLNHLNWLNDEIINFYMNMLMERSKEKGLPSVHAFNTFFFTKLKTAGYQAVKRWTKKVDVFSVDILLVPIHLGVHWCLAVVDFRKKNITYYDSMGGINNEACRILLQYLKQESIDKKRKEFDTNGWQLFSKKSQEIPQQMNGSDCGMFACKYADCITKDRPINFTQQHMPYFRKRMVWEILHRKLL
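System: Recombinant human SENP1 catalytic domain, His6-tagged | Incubation: Enzyme reaction for 50 min at room temperature, dark | Medium: Tris pH 8 with BME, BSA, NP40 and catalase | Also added: 25 nM SUMO1 FRET substrate | Compound: 10 µM single point, 0.5% DMSO | Measured by: FRET fluorescence in CFP and YFP emission channels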
VLA-4 inh: inhibition in a human VLA-4 binding assay; VLA-4 expressing cells, ligand binding flow cytometry; P13612; AID 2557; inhibition, % (about 7 µM as worked out from the volumes in the protocol); 0.2% of 330,000 active; in the data active means inhibition above about 50%
Platelet DG rel: modulates dense granule release in human platelets | 0.22% of 300,000 active | human platelet-rich plasma, SFLLRN dense granule ATP release, luminescence | inhibition, %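 (compounds screened at 7.5 µM in platelet-rich plasma)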;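 active means mean replicate score, as percent of positive control, at or above 50; inconclusive means mean below 50 but at least one replicate at or above 50; inactive means mean and every replicate below 50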
Active calls of the source: *; i = inactive; ? = inconclusive; / = not tested or not shown; + = active, no number.

SMILES	Myeloid diff MLP	SENP1 inh	VLA-4 inh	Platelet DG rel
COc1cc(CNc2ccc3[nH]c(=O)[nH]c3c2)ccc1OCc1ccc(C)cc1	i	2.6	1.0	4.0
Cc1ccc(-n2c(SCC(=O)NC3CCS(=O)(=O)C3)nc3ccccc3c2=O)c(C)c1 (stereo not given)	i	1.3	/	/
CCCN(c1ccccc1F)S(=O)(=O)c1c[nH]c(C(=O)OC)c1	i	2.3	5.2	-1.3
CC(C)(C)c1ccc(OCCCC(=O)Nc2ccc(S(N)(=O)=O)cc2)cc1	+	-4.0	23.9	3.1
COc1cc2[nH]c(=S)nc(NCc3ccccn3)c2cc1OC	+	-11.6	/	/
COc1cccc(CNC(=S)Nc2ccc3c(c2)c(=O)n(C)n3Cc2ccccc2)c1	i	-1.7	/	/
CC1=NN(c2ccccc2)C(=O)/C1=C\C=C1/N(C)c2ccccc2C1(C)C	i	47.8*	-9.6	-0.6
CCOC(=O)C1=C(C)N=c2s/c(=C\c3ccc(OCC(=O)O)c(OC)c3)c(=O)n2C1c1ccc(OC)cc1 (stereo not given)	i	-25.1	-9.1	/
O=c1c[n+]([O-])c2ccccc2n1OCc1c(F)cccc1F	+	2.6	0.0	0.0
Cc1ccc(S(=O)(=O)N2CCCN(c3nc4cc(C)ccc4cc3C#N)CC2)cc1	+	-27.5	2.3	-7.2
COc1ccc(CCNC(=O)c2ccc3c(c2)SC2=NS(=O)(=O)CCN23)cc1	i	2.4	5.7	76.7*
CCCCNC(=O)C(C)N(CCN(C)C)C(=O)CCCN1C(=O)NC(c2ccc([N+](=O)[O-])cc2)C(C(=O)OCc2ccccc2)=C1C (stereo not given)	+	1.5	/	/
O=[N+]([O-])c1ccc(N=Nc2c(Cl)cc(O)cc2Cl)cc1	?	0.6	2.5	73.2*
O=S(=O)(c1ccc(NC(=S)Nc2ccc(OC(F)F)cc2)cc1)N1CCOCC1	+	-0.3	-2.7	-0.3
COc1ccc(-n2c(Cc3cccn3C)nnc2SCC(=O)Nc2ccc(F)cc2F)cc1	+	1.7	-8.7	1.8
CN(NC(=O)c1ccccc1F)c1ccc([N+](=O)[O-])cn1	i	-3.3	-3.6	-2.0
CC(Cc1ccccc1)N1CCCC1=O (stereo not given)	i	-0.2	/	/
Cc1ccc(O)c(C(=O)c2cnn(C(=O)COc3ccccc3C#N)c2)c1	/	/	-3.1	-3.1
N#C/C(C(=O)NCc1ccccc1)=C1/N=C(NC(=O)c2cccs2)c2ccccc21	+	-60.4	-30.1	-8.3
CN(C)S(=O)(=O)NCC1CCCN(Cc2ccc(-c3ccccc3)cc2)C1 (stereo not given)	i	-2.1	13.3	10.1
CC(CCc1ccccc1)NC(=O)c1ccc2nc(N3CCOCC3)sc2c1 (stereo not given)	i	4.5	9.0	-1.1
Cc1c(NC(=O)c2ccco2)c(=O)n(-c2ccccc2)n1C	i	0.9	-3.6	-2.8
Nc1ccc(N2CCCCC2)c2nonc12	i	13.2	-9.2	2.8
CCOC(=O)C1=C(C)N=c2s/c(=C\c3cccn3C)c(=O)n2C1c1cccc(OC)c1OC (stereo not given)	+	-24.4	-18.6	2.9
CCOc1ccc(CCNC(=O)c2ccc3nc(N4CCOCC4)sc3c2)cc1OCC	i	0.2	16.9	-1.3
SMILES	Myeloid diff MLP	SENP1 inh	VLA-4 inh	Platelet DG rel
O=C(CCc1c[nH]c2ccccc12)N1CCN(c2ccc(O)cc2)CC1	i	0.2	-0.2	0.9
Clc1ccc(-c2cc(-c3nnc4n3CCCCC4)c3ccccc3n2)cc1	+	2.1	5.0	6.8
COc1cccc2nc3cc(C)c(C)cc3nc12	i	42.0	15.9	70.1*
N#Cc1ccsc1NC(=O)CSc1ncn[nH]1	i	-6.7	0.6	-10.9
Nc1ccc2nc(-c3cccc(-c4nc5ccc(N)cc5[nH]4)n3)[nH]c2c1	+	-26.2	-9.8	-5.6
Cc1nonc1C(=O)N/N=C/c1ccc(O)cc1O	i	-40.8	1.7	95.8*
Cc1ccc(N2CCN(Cc3ccccc3)CC2=O)c(C)c1	i	1.3	-6.1	16.3
COc1ccc(C(=O)c2c3ccc(OC)cc3[n+]([O-])n2Cc2ccc(C(N)=O)cc2)cc1	i	-2.5	10.6	/
C/C(CC(=O)Nc1ccc(N(C)C)cc1)=N\NC(=O)c1ccc(C(C)(C)C)cc1	i	0.0	8.9	-8.1
Cn1cc(-c2ccccc2C(N)=O)c(=O)c2cc(Cl)ccc21	i	1.5	13.5	7.2
Fc1ccc(-c2ccc3nccn3c2)cc1Cl	i	-5.2	/	/
CCN(C[C@H]1N[C@@](Cc2ccccc2)(C(=O)OC)[C@H]2C(=O)N(C)C(=O)[C@@H]12)C(=O)Nc1ccc(C)cc1	i	-0.9	3.3	/
CCCCN(C)CCNC(=O)c1cc2c(-c3ccccc3F)nn(C)c2s1	+	1.5	6.8	-0.9
COc1ccc(C(C(=O)NC(C)(C)C)N(CCC(C)C)C(=O)CCC(=O)Nc2cc(C)on2)cc1 (stereo not given)	+	0.7	-3.4	2.9
CCCCCSc1nc2c(c(=O)[nH]c(=O)n2C)n1C	+	1.3	5.5	-0.3
O=C(CN(C(=O)CCC(=O)Nc1nccs1)c1ccccc1F)NCc1ccc(F)cc1	i	2.1	2.8	-3.4
CCOc1ccc(-c2ccc(SCc3ccccn3)nn2)cc1	i	-0.7	60.8*	-3.2
CCn1c2ccccc2c2cc(NC(=O)CN(C)CC(=O)Nc3ccc(N4CCOCC4)cc3)ccc21	i	-1.9	-0.3	-3.8
CCN1CCN(c2nc3ccccc3nc2C(C#N)S(=O)(=O)c2ccc(C)cc2)CC1 (stereo not given)	i	-23.8	19.8	0.5
CC(=O)Oc1c(C)c(C)c2c(c1C)CC[C@@](C)(CCC[C@H](C)CCC[C@H](C)CCCC(C)C)O2	+	-0.5	36.4	/
NC(=O)c1sc2nc(-c3ccccc3)c3c(c2c1N)CCCC3	+	-26.8	-1.1	-12.7
Cc1ccc2c(CN(C)Cc3ccc(Cl)cc3Cl)cc(=O)oc2c1	i	-2.7	16.0	2.3
COc1ccc(-n2c(C)c(C(C)=O)c(C(C)=O)c2C)cc1OC	i	-6.3	0.0	52.8*
CN(CC(=O)NCCc1ccc(S(N)(=O)=O)cc1)S(=O)(=O)c1cccc2nsnc12	+	0.6	31.2	-21.6
CCC(C)NCC(=O)Nc1ccc(-c2nc3cc(NC(=O)CNC(C)CC)ccc3o2)cc1 (stereo not given)	+	-1.6	-2.5	/
N/C(=N/OC(=O)c1ccccc1Cl)c1ncc([N+](=O)[O-])s1	+	1.0	-11.2	-4.1
